Experimental data taken from ChEMBL document CHEMBL1142206, “Cysteine protease inhibitors block Toxoplasma gondii microneme secretion and cell invasion” (Antimicrob Agents Chemother, 2007).
Activity calls are given as the source filed them. The calls are words filed in the database; no cut-off is given here.

Assays:
Toxoplasma gondii [1] = experiment: Inhibition of Toxoplasma gondii 2F1 invasion in HFF cells assessed as beta-galactosidase activity at 10 uM; assay type: functional, organism-based
Outline: (§1)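 2F1 tachyzoites in invasion medium (DMEM, 1% FBS, 10 mM HEPES) at 4 × 10^6/ml, preincubated 15 min at room temperature with inhibitor (10 or 50 μM) or DMSO, then loaded onto HFF monolayers for 30 min at 37°C, 5% CO2. Washed six times with cold PBS containing Ca/Mg, lysed, and β-gal measured with CPRG (45 min, 37°C) at A550. Two independent experiments in duplicate.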

Toxoplasma gondii [2] = experiment: Inhibition of Toxoplasma gondii 2F1 invasion in HFF cells by red/green invasion assay; assay type: functional, organism-based; conditions: 2F1, HFF
Outline: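 Red/green assay: 2F1 parasites (5 × 10^7/ml in invasion medium) preincubated 15 min at room temperature with inhibitor (0.1 to 100 μM) or DMSO, then put on HFF for 15 min at 37°C. After fixation, attached parasites were stained with rabbit anti-SAG1 before permeabilization and invaded ones with MAb 9E11 after 0.1% Triton; DAPI marked nuclei. Associated parasites per host nucleus normalized to solvent control; three experiments, eight fields/well.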

Toxoplasma gondii [3] = experiment: Reduction of MIC10 secretion in Toxoplasma gondii 2F1 at 50 uM; assay type: functional, organism-based
Outline: (§2)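 2F1 parasites in DGH medium (DMEM, 2 mM glutamine, 10 mM HEPES), ~3–6 × 10^7 per reaction, pretreated 15 min at room temperature with 50 μM inhibitor or DMSO. Induced secretion used 2 min at 37°C with 1% ethanol; basal secretion used 20 min at 37°C without ethanol. Supernatant (ESA) immunoblotted for MIC2, AMA1, MIC5, MIC10 and GRA1; chemiluminescence quantified by CCD.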

Toxoplasma gondii [4] = experiment: Reduction of MIC5 secretion in Toxoplasma gondii 2F1 at 50 uM; assay type: functional, organism-based; outline: as §2
Toxoplasma gondii [5] = experiment: Inhibition of Toxoplasma gondii 2F1 invasion in HFF cells assessed as beta-galactosidase activity at 50 uM relative to control; assay type: functional; conditions: 2F1, HFF; outline: as §1
Toxoplasma gondii [6] = experiment: Reduction of AMA1 secretion in Toxoplasma gondii 2F1 at 50 uM; assay type: functional, organism-based; outline: as §2
Toxoplasma gondii [7] = experiment: Inhibition of microneme protein secretion in Toxoplasma gondii 2F1
Toxoplasma gondii [8] = experiment: Effect on gliding motility in Toxoplasma gondii RH at 50 uM; assay type: functional, organism-based
Outline: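 RH tachyzoites in HHE medium (HBSS, 10 mM HEPES, 1 mM EGTA), pretreated 15 min at room temperature with 50 μM inhibitor or DMSO, then allowed to glide 15 min at 37°C on slides coated with 50% FBS or poly-L-lysine. Fixed, and SAG1-containing trails stained with MAb 9E11 and visualized by epifluorescence at ×600.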

## Cc1cccc(C)c1C(=O)OCC(=O)[C@@H](N)CCCNC(=N)N
Toxoplasma gondii [1]
  Activity: inactive

## CC(=O)N1CCC[C@H]1C(=O)N[C@@H](CCCCN)C(=O)N[C@@H](CCCNC(=N)N)C(=O)N[C@H](/C=C/S(=O)(=O)c1ccccc1)CC(N)=O
Toxoplasma gondii [1]
  Activity: inactive

## CC(=O)N[C@@H](Cc1ccc(O)cc1)C(=O)N[C@@H](CCCCN)C(=O)N[C@@H](CC(C)C)C(=O)N[C@H](/C=C/S(=O)(=O)c1ccccc1)CC(N)=O
Toxoplasma gondii [1]
  Activity: inactive

## CC(C)C[C@@H](/C=C/S(C)(=O)=O)NC(=O)[C@H](CC(C)C)NC(=O)[C@H](CC(C)C)NC(=O)[C@@H](N)Cc1ccc(O)cc1
Toxoplasma gondii [1]
  Activity: inactive

## CC(=O)N1CCC[C@H]1C(=O)N[C@@H](CCCNC(=N)N)C(=O)N[C@@H](CCCCN)C(=O)N[C@H](/C=C/S(=O)(=O)c1ccccc1)CC(N)=O
Toxoplasma gondii [1]
  Activity: inactive

## Cc1cccc(C)c1C(=O)OCC(=O)[C@@H](N)CC(N)=O
Toxoplasma gondii [1]
  Activity: inactive

## O=c1oc(Cl)c(Cl)c2ccccc12
Toxoplasma gondii [2]
  IC50: 12.5 µM
Toxoplasma gondii [1]
  Activity: inactive

## Cc1cccc(C)c1C(=O)OCC(=O)CN
Toxoplasma gondii [1]
  Activity: inactive

## CC(C)C[C@H](/C=C/S(=O)(=O)c1ccccc1)NC(=O)[C@@H](CC(C)C)NC(=O)[C@@H](CC(C)C)NC(=O)Cc1cc(I)c(O)c([N+](=O)[O-])c1
Toxoplasma gondii [1]
  Activity: inactive

## CC(=O)N1CCC[C@H]1C(=O)N[C@@H](CCCCN)C(=O)N[C@@H](CCCCN)C(=O)N[C@H](/C=C/S(=O)(=O)c1ccccc1)CC(N)=O
Toxoplasma gondii [1]
  Activity: inactive

## CC(C)C[C@@H](NC(=O)N1CCOCC1)C(=O)N[C@@H](/C=C/S(=O)(=O)c1ccccc1)CCc1ccccc1
Toxoplasma gondii [3]
  Activity: Active
Toxoplasma gondii [4]
  Activity: Active
Toxoplasma gondii [5]
  inhibition at 50 µM: 70%
Toxoplasma gondii [6]
  Activity: Active
Toxoplasma gondii [7]
  IC50: 25 µM
Toxoplasma gondii [2]
  IC50: 10 µM
Toxoplasma gondii [8]
  Activity: Active

## CN1CCN(C(=O)N[C@@H](Cc2ccccc2)C(=O)N[C@H](/C=C/S(=O)(=O)c2ccccc2)CCc2ccccc2)CC1
Toxoplasma gondii [1]
  Activity: inactive

## CCOC(=O)[C@H]1O[C@@H]1C(=O)N[C@@H](CC(C)C)C(=O)NCCC(C)C
Toxoplasma gondii [1]
  Activity: inactive

## CC(=O)N[C@@H](Cc1ccc(O)cc1)C(=O)N[C@@H](CCCNC(=N)N)C(=O)N[C@@H](CCCCN)C(=O)N[C@H](/C=C/S(=O)(=O)c1ccccc1)CC(N)=O
Toxoplasma gondii [1]
  Activity: inactive

## CCOC(=O)C1OC1C(=O)N[C@@H](CC(C)C)C(=O)NCCc1ccc(O)cc1 (stereo partly drawn)
Toxoplasma gondii [1]
  Activity: inactive

## CC(C)C[C@H](/C=C/S(=O)(=O)c1ccccc1)NC(=O)[C@@H](CC(C)C)NC(=O)[C@@H](CC(C)C)NC(=O)OCc1ccccc1
Toxoplasma gondii [3]
  Activity: Active
Toxoplasma gondii [4]
  Activity: Active
Toxoplasma gondii [5]
  inhibition at 50 µM: 50%
Toxoplasma gondii [6]
  Activity: Active
Toxoplasma gondii [7]
  IC50: 50 µM
Toxoplasma gondii [2]
  IC50: 12.5 µM
Toxoplasma gondii [1]
  Activity: inactive
Toxoplasma gondii [8]
  Activity: Active

## CC(=O)N1CCC[C@H]1C(=O)N[C@@H](CCCNC(=N)N)C(=O)N[C@@H](CC(C)C)C(=O)N[C@H](/C=C/S(=O)(=O)c1ccccc1)CC(N)=O
Toxoplasma gondii [1]
  Activity: inactive

## CC(=O)N[C@@H](Cc1ccc(O)cc1)C(=O)N[C@@H](CCCCN)C(=O)N[C@@H](CCCCN)C(=O)N[C@H](/C=C/S(=O)(=O)c1ccccc1)CC(N)=O
Toxoplasma gondii [1]
  Activity: inactive

## CCC(C)[C@H](NC(=O)C1OC1C(=O)NCC(C)C)C(=O)N1CCC[C@@H]1C(=O)O (stereo partly drawn)
Toxoplasma gondii [1]
  Activity: inactive

## Cc1cccc(C)c1C(=O)OCC(=O)[C@@H](N)CC(C)C
Toxoplasma gondii [1]
  Activity: inactive

## CC(=O)N[C@@H](Cc1ccc(O)cc1)C(=O)N[C@@H](CCCNC(=N)N)C(=O)N[C@@H](CC(C)C)C(=O)N[C@H](/C=C/S(=O)(=O)c1ccccc1)CC(N)=O
Toxoplasma gondii [1]
  Activity: inactive

## CC(=O)N[C@@H](Cc1ccc(O)cc1)C(=O)N[C@@H](CCCCN)C(=O)N[C@@H](CCCNC(=N)N)C(=O)N[C@H](/C=C/S(=O)(=O)c1ccccc1)CC(N)=O
Toxoplasma gondii [1]
  Activity: inactive

## CC(=O)N1CCC[C@H]1C(=O)N[C@@H](CCCCN)C(=O)N[C@@H](CC(C)C)C(=O)N[C@H](/C=C/S(=O)(=O)c1ccccc1)CC(N)=O
Toxoplasma gondii [1]
  Activity: inactive

## CC(C)C[C@H](NC(=O)[C@H]1O[C@@H]1C(=O)O)C(=O)NCCCCN=C(N)N
Toxoplasma gondii [1]
  Activity: inactive
